# Read-outs that look alike come from different tables or passages of the source.
# Key:
# [1] = test system: P. falciparum clone A3 (PfeEF2 Y719C); experiment: 72 hour concentration-response assay, MMV692140-selected clone A3; assay type: cell-based, Plasmodium falciparum; details: vs parental Dd2-B2, Figure 3
# Outline: (§1)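 Drug-selected P. falciparum clones carry PfeEF2 point mutations in the chloroquine-resistant Dd2-B2 background and are compared with the parental Dd2-B2 clone. […] Each clone was tested against parent by unpaired t test with Welch's correction.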
# [2] = test system: P. falciparum clone D3 (PfeEF2 F770L); experiment: 72 hour concentration-response assay, MMV692140-selected clone D3; assay type: cell-based, Plasmodium falciparum; details: IC50 vs Dd2-B2 parent
# Outline: as §1
# [3] = test system: P. falciparum clone G12 (PfeEF2 L507S); experiment: 72 hour concentration-response assay, MMV692140-selected clone G12; assay type: cell-based, Plasmodium falciparum; details: vs parental Dd2-B2, Figure 3
# Outline: as §1
# [4] = test system: P. falciparum clone D6 (PfeEF2 Y186N); experiment: 72 hour concentration-response assay, M5717-selected clone D6; assay type: cell-based, Plasmodium falciparum
# Outline: as §1
# [5] = test system: P. falciparum clone E5 (PfeEF2 E134D); experiment: 72 hour concentration-response assay, M5717-selected clone E5; assay type: cell-based, Plasmodium falciparum
# Outline: as §1
# [6] = test system: P. falciparum clone F8 (PfeEF2 L775F); experiment: 72 hour concentration-response assay, M5717-selected clone F8; assay type: cell-based, Plasmodium falciparum
# Outline: as §1
# P. falciparum Dd2 (wt) = experiment: In vitro intraerythrocytic antimalarial activity, Dd2; assay type: cell-based, Plasmodium falciparum
# [7] = test system: P. falciparum Dd2 (PfeEF2); experiment: In vitro intraerythrocytic antimalarial activity, lab adapted strain Dd2; assay type: cell-based; details: Plasmodium falciparum, DD2, read-out: IC50, Dd2 (PfeEF2)
# Outline: (§2)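 Intraerythrocytic asexual-stage activity was measured against laboratory resistant lines, with resistance mutations introduced into a Dd2 wild-type background. Fold shift was taken relative to Dd2 wild type. Strain-matched reference inhibitors were tested on Dd2 wild type and on the mutant lines. Values are means of at least two independent experiments.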
# P. falciparum K1 = experiment: 72-hour [3H]hypoxanthine incorporation assay, field adapted strain K1; assay type: cell-based; details: Plasmodium falciparum, K1, read-out: IC50, K1
# Outline: (§3)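 Intraerythrocytic asexual-stage activity was measured against field-adapted drug-resistant P. falciparum strains. The drug-sensitive NF54 strain served as the wild-type reference, and fold shift was taken relative to NF54. Chloroquine and artesunate were run as control drugs.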
# P. falciparum 7G8 = experiment: 72-hour [3H]hypoxanthine incorporation assay, field adapted strain 7G8; assay type: cell-based; details: Plasmodium falciparum, 7G8, read-out: IC50, 7G8
# Outline: as §3
# P. falciparum TM90 C2b = experiment: 72-hour [3H]hypoxanthine incorporation assay, field adapted strain TM90 C2b; assay type: cell-based; details: Plasmodium falciparum, TM90, read-out: IC50, TM90 C2b
# Outline: as §3
# P. falciparum Cam3.I = experiment: 72-hour [3H]hypoxanthine incorporation assay, field adapted strain Cam3.I; assay type: cell-based; details: Plasmodium falciparum, read-out: IC50, Cam3.I
# Outline: as §3
# P. falciparum Dd2 = experiment: 72-hour [3H]hypoxanthine incorporation assay, field adapted strain Dd2; assay type: cell-based; details: Plasmodium falciparum, DD2, read-out: IC50, Dd2
# Outline: as §3
# P. falciparum 3D7 = experiment: In vitro P. falciparum viability assay, 3D7 strain, 72-hour SYBR green; assay type: cell-based, Plasmodium falciparum; details: for IC50: Plasmodium falciparum, 3D7, 72 h, read-out: 3D7 IC50
# Outline: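 Asexual blood-stage growth inhibition was measured on the 3D7 strain with 72 h exposure to test compound. IC50 values are geometric mean ± SEM of at least two independent experiments.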
# [8] = Metabolic stability study using human liver microsomes; assay type: in vitro ADME; details: pooled human liver microsomes
# [9] = test system: P. falciparum Dd2 (Pfpi4k); experiment: In vitro intraerythrocytic antimalarial activity, lab adapted strain Dd2; assay type: cell-based, Plasmodium falciparum
# Outline: as §2
# [10] = test system: P. falciparum Dd2 (Pfdhodh); experiment: as above; assay type: cell-based, Plasmodium falciparum
# Outline: as §2
# [11] = test system: P. falciparum Dd2 (Pfcytb); experiment: as above; assay type: cell-based, Plasmodium falciparum
# Outline: as §2
# [12] = Plasmodium falciparum, DD2, read-out: IC50, Dd2 (wt)
compound,measurement,setting,value
O=C(NCCN1CCCC1)c1cc(-c2ccc(CN3CCOCC3)cc2)nc2ccc(F)cc12 [Compound M5717],Cross resistance of compound 2-selected clone A3,[1],not cross‐resistant
same,"Fold shift, clone D3",[2],1.6 fold
same,Cross resistance of compound 2-selected clone G12,[3],not cross‐resistant
same,"Fold shift, clone D6",[4]; IC50 vs Dd2-B2 parent,14700x fold
same,IC50,"[4]; Plasmodium falciparum, D6, 72 h, read-out: IC50, clone D6",3.1 µM
same,"Fold shift, clone E5",[5]; IC50 vs Dd2-B2 parent,27x fold
same,IC50,"[5]; Plasmodium falciparum, 72 h, read-out: IC50, clone E5",0.0058 µM
same,"Fold shift, clone F8",[6]; IC50 vs Dd2-B2 parent,3100x fold
same,IC50,"[6]; Plasmodium falciparum, 72 h, read-out: IC50, clone F8",0.66 µM
same,IC50,P. falciparum Dd2 (wt); [12],0.002 µM
same,IC50,[7],3.1 µM
CCN(CC)CCCC(C)Nc1ccnc2cc(Cl)ccc12 (centres unmarked) [Chloroquine],IC50,P. falciparum K1,0.2 µM
same,IC50,P. falciparum 7G8,0.08 µM
same,IC50,P. falciparum TM90 C2b,0.14 µM
same,IC50,P. falciparum Cam3.I,0.18 µM
same,IC50,P. falciparum Dd2,0.16 µM
"O=C(C1CCN(c2nnnn2-c2ccc(N3CCCC3)cc2)CC1)N1CCCc2c(F)cccc21 [Compound 36, (5-fluoro-3,4-dihydroquinolin-1(2H)-yl)(1-(1-(4-(pyrrolidin-1-yl)phenyl)-1H-tetrazol-5-yl)piperidin-4-yl)methanone]",IC50,P. falciparum 3D7,0.066 ± 0.008 µM
same,improvement of antimalarial asexual blood stage in vitro potency,"P. falciparum 3D7; relative to hit compound 2, 72-hour 3D7 assay",30 fold
same,microsomal CLint at 1 µM,[8],> 400 µL/min/mg
"CC(C)n1nnnc1N1CCC(C(=O)N2CCCc3ccccc32)CC1 [Compound 27, (3,4-Dihydroquinolin-1(2H)-yl)(1-(1-isopropyl-1H-tetrazol-5-yl)piperidin-4-yl)methanone]",IC50,P. falciparum 3D7,5.6 ± 0.92 µM
same,microsomal CLint at 1 µM,[8],135 µL/min/mg
O=C(C1CCN(c2nnnn2-c2ccc(F)cc2)CC1)N1CCOc2ccccc21 [Compound 30],IC50,P. falciparum 3D7,8.9 ± 1.4 µM
same,microsomal CLint at 1 µM,[8],83 µL/min/mg
"Cc1ccccc1-n1nnnc1N1CCC(C(=O)N2CCCc3ccccc32)CC1 [Compound 8, (3,4-Dihydroquinolin-1(2H)-yl)(1-(1-(o-tolyl)-1H-tetrazol-5-yl)piperidin-4-yl)methanone]",IC50,P. falciparum 3D7,1.4 ± 0.02 µM
O=C(C1CCN(c2nnnn2-c2ccc(N3CCCC3)cc2)CC1)N1CCCc2c(Cl)cccc21 [Compound 33],IC50,P. falciparum 3D7,0.11 ± 0.01 µM
same,microsomal CLint at 1 µM,[8],> 400 µL/min/mg
"O=C(C1CCN(c2nnnn2-c2ccccc2)CC1)N1CCCc2ccc(Cl)cc21 [Compound 23, (7-Chloro-3,4-dihydroquinolin-1(2H)-yl)(1-(1-phenyl-1H-tetrazol-5-yl)piperidin-4-yl)methanone]",IC50,P. falciparum 3D7,> 25 µM
"O=C(C1CCN(c2nnnn2-c2ccccc2)CC1)N1CCCc2cnccc21 [Compound 25, (3,4-Dihydro-1,6-naphthyridin-1(2H)-yl)(1-(1-phenyl-1H-tetrazol-5-yl)piperidin-4-yl)methanone]",IC50,P. falciparum 3D7,10.8 ± 0.65 µM
"O=C(C1CCN(c2nnnn2-c2ccccc2)CC1)N1CCCc2ncccc21 [Compound 24, (3,4-Dihydro-1,5-naphthyridin-1(2H)-yl)(1-(1-phenyl-1H-tetrazol-5-yl)piperidin-4-yl)methanone]",IC50,P. falciparum 3D7,10.2 ± 0.75 µM
O=C(C1CCN(c2nnnn2-c2ccc(OC(F)(F)F)cc2)CC1)N1CCCc2ccccc21 [Compound 9],IC50,P. falciparum 3D7,5.5 ± 0.86 µM
COc1ccc(-n2nnnc2N2CCC(C(=O)N3CCCc4c(Cl)cccc43)CC2)cc1 [Compound 31],IC50,P. falciparum 3D7,0.7 ± 0.1 µM
same,microsomal CLint at 1 µM,[8],> 400 µL/min/mg
COc1ccc(-n2nnnc2N2CCC(C(=O)N3CCOc4c(Cl)cccc43)CC2)cc1 [Compound 32],IC50,P. falciparum 3D7,3.6 ± 1.2 µM
same,microsomal CLint at 1 µM,[8],78 µL/min/mg
N#Cc1ccc2c(c1)N(C(=O)C1CCN(c3nnnn3-c3ccccc3)CC1)CCC2 [Compound 22],IC50,P. falciparum 3D7,> 25 µM
"O=C(C1CCN(c2nnnn2C2CCCC2)CC1)N1CCCc2ccccc21 [Compound 28, (1-(1-cyclopentyl-1H-tetrazol-5-yl)piperidin-4-yl)(3,4-dihydroquinolin-1(2H)-yl)methanone]",IC50,P. falciparum 3D7,3.3 ± 0.48 µM
same,microsomal CLint at 1 µM,[8],> 400 µL/min/mg
"COc1ccc(-n2nnnc2N2CCC(C(=O)N3CCCc4ccccc43)CC2)cc1 [Compound 7, (3,4-Dihydroquinolin-1(2H)-yl)(1-(1-(4-methoxyphenyl)-1H-tetrazol-5-yl)piperidin-4-yl)methanone]",IC50,P. falciparum 3D7,0.9 ± 0.14 µM
same,microsomal CLint at 1 µM,[8],521 µL/min/mg
"O=C(C1CCN(c2nnnn2-c2ccccc2)CC1)N1CCCc2cc(Cl)ccc21 [Compound 20, (6-Chloro-3,4-dihydroquinolin-1(2H)-yl)(1-(1-phenyl-1H-tetrazol-5-yl)piperidin-4-yl)methanone]",IC50,P. falciparum 3D7,> 25 µM
O=C(C1CCN(c2nnnn2-c2ccc(N3CCCC3)cc2)CC1)N1CCOc2c(Cl)cccc21 [Compound 34],IC50,P. falciparum 3D7,1.6 ± 0.081 µM
same,microsomal CLint at 1 µM,[8],296 µL/min/mg
CS(=O)(=O)c1ccc(-c2cnc(N)c(-c3ccc(C(F)(F)F)nc3)c2)cc1 [MMV390048],IC50,P. falciparum Dd2 (wt); [12],0.0212 µM
same,IC50,"[9]; Plasmodium falciparum, DD2, read-out: IC50, Dd2 (Pfpi4k)",0.102 µM
same,"fold shift, Dd2 (Pfpi4k)",[9]; vs Dd2 (wt),4.8 fold
"O=C(C1CCN(c2nnnn2-c2ccccc2)CC1)N1CCCc2c(Cl)cccc21 [Compound 17, (5-Chloro-3,4-dihydroquinolin-1(2H)-yl)(1-(1-phenyl-1H-tetrazol-5-yl)piperidin-4-yl)methanone]",IC50,P. falciparum 3D7,0.6 ± 0.09 µM
C[C@H]1[C@H](OC(=O)CCC(=O)O)O[C@@H]2O[C@@]3(C)CC[C@H]4[C@H](C)CC[C@@H]1[C@@]24OO3 [Artesunate],IC50,P. falciparum K1,0.002 µM
same,IC50,P. falciparum 7G8,0.002 µM
same,IC50,P. falciparum TM90 C2b,0.005 µM
same,IC50,P. falciparum Cam3.I,0.011 µM
same,IC50,P. falciparum Dd2,0.006 µM
O=C(C1CCN(c2nnnn2C2CCCCC2)CC1)N1CCCc2ccccc21 [Compound 29],IC50,P. falciparum 3D7,3.5 ± 0.02 µM
same,microsomal CLint at 1 µM,[8],> 400 µL/min/mg
Cc1cc(Nc2ccc(S(F)(F)(F)(F)F)cc2)n2nc(C(C)(F)F)nc2n1 [DSM265],IC50,P. falciparum Dd2 (wt); [12],0.008 µM
same,IC50,"[10]; Plasmodium falciparum, DD2, read-out: IC50, Dd2 (Pfdhodh)",0.143 µM
same,"fold shift, Dd2 (Pfdhodh)",[10]; vs Dd2 (wt),18 fold
COc1cc2[nH]c(C)c(-c3ccc(Oc4ccc(OC(F)(F)F)cc4)cc3)c(=O)c2cc1Cl [ELQ300],IC50,"P. falciparum Dd2 (wt); read-out: IC50, Dd2 (wt), reference compounds",0.019 µM
same,IC50,"[11]; read-out: IC50, Dd2 (Pfcytb), reference compound",0.254 µM
same,"fold shift, Dd2 (Pfcytb)",[11]; vs Dd2 (wt),13 fold

# Source: paper PMC9827907 (Chemmedchem, 2022)
